Twelve compounds from ChEMBL document CHEMBL4622994, “Facile Synthesis of Aminomethyl Phosphinate Esters as Serine Protease Inhibitors with Primed Site Interaction” (ACS Med Chem Lett, 2020) can be followed below.

In general, Ki refers to a dissociation constant, usually derived from enzyme kinetics or from competition with a known ligand. Read a low Ki as tighter binding.

Experiment [1] is described as follows: Inhibition of bovine chymotrypsin using flurogenic substrate as chymotrypsin substrate 2 by fluorescence assay. Also noted: species or system Bos taurus. The method in brief: (§1)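 Progress-curve inhibition kinetics for irreversible covalent inhibitors, fitted to a two-step model: reversible non-covalent binding, then irreversible reaction with the enzyme. kinact is the rate constant of the irreversible step at infinite inhibitor concentration. KI is the inhibitor concentration giving an observed rate constant of 1/2 kinact. The kinact/KI ratio expresses overall potency. Inhibitors were tested as diastereomer mixtures; the dilution series spanned 200 to 26.7 μM.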

The species entered for experiment [2] is Bos taurus. Nature of the experiment: Inhibition of bovine chymotrypsin assessed as inactivation constant using flurogenic substrate as chymotrypsin substrate 2 by fluorescence assay. A digest of the protocol:
as §1

Experiment [3] is filed under the species Bos taurus. The experiment can be described thus: Inhibition of bovine chymotrypsin assessed as ratio of Kinact to Ki using flurogenic substrate as chymotrypsin substrate 2 by fluorescence assay. A digest of the protocol: as §1
Experiment [4] is filed under the species Bos taurus. The experiment can be described thus: Inhibition of bovine chymotrypsin at 100 uM preincubated for 30 mins followed by FP-rhodamine addition measured after 30 mins by fluorescence assay. The method in brief:
(§2)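 Competitive activity-based protein profiling. Enzyme was treated with compound at 100 μM, or with DMSO control. Residual active enzyme was then labeled with the general serine hydrolase activity-based probe FP-rhodamine and detected by fluorescent labeling.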

The target in experiment [5] is T1, Neutrophil elastase (Homo sapiens, UniProt P08246).
T1 sequence (P08246 whole entry): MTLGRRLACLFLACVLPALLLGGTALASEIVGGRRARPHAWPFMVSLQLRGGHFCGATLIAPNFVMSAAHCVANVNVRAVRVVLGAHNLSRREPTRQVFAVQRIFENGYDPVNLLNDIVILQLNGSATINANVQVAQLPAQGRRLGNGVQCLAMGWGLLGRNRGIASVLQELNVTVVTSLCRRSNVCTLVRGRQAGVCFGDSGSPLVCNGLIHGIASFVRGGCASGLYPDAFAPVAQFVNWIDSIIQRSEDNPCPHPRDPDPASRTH
The experiment can be described thus: Inhibition of human neutrophil elastase using flurogenic substrate as elastase substrate V by fluorescence assay. The method in brief: as §1

In experiment [6] the target is T2, Neutrophil elastase (Homo sapiens) (UniProt P08246).
T2 sequence (whole entry): T1 sequence (P08246 whole entry)
Nature of the experiment: Inhibition of human neutrophil Elastase assessed as inactivation constant using flurogenic substrate as elastase substrate V by fluorescence assay. The method in brief:
as §1

Experiment [7] has as its target T2, Neutrophil elastase (Homo sapiens). Nature of the experiment: Inhibition of human neutrophil Elastase assessed as ratio of Kinact to Ki using flurogenic substrate as elastase substrate V by fluorescence assay. The method in brief:
as §1

The species entered for experiment [8] is Sus scrofa. The experiment can be described thus: Inhibition of porcine pancreatic elastase assessed as ratio of Kinact to Ki using flurogenic substrate as elastase substrate V by fluorescence assay. A digest of the protocol:
as §1

The target in experiment [9] is T3, Cathepsin G (Homo sapiens) (UniProt P08311).
T3 sequence (whole entry): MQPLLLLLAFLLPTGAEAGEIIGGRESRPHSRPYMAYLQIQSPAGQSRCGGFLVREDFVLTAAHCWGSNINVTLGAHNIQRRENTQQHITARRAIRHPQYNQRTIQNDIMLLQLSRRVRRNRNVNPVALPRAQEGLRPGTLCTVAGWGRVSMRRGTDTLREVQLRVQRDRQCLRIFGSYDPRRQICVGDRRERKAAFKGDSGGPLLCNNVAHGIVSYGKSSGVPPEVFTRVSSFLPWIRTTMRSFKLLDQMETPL
Nature of the experiment: Inhibition of human cathepsin G at 100 uM preincubated for 30 mins followed by FP-rhodamine addition measured after 30 mins by fluorescence assay. A digest of the protocol:
as §2

Experiment [10] in a line: Inhibition of porcine pancreatic elastase using flurogenic substrate as elastase substrate V by fluorescence assay. Also noted: species or system Sus scrofa. The method in brief:
as §1

Experiment [11] addresses T2, Neutrophil elastase (Homo sapiens). Nature of the experiment: Inhibition of human neutrophil Elastase at 100 uM preincubated for 30 mins followed by FP-rhodamine addition measured after 30 mins by fluorescence assay. The method in brief:
as §2

Experiment [12] is filed under the species Sus scrofa. The note with it: 100 uM.

The source made the active and inactive calls. The rule behind the calls is not given here.

`O=C(NC(Cc1ccccc1)P(=O)(Oc1ccccc1)Oc1ccccc1)OCc1ccccc1` (stereo not drawn) gave a Ki in experiment [1] of 0.69 µM. In addition, the Kinact in experiment [2] was 5.63 ×10⁻³ /s. Also, the Ratio in experiment [3] stood at 8.1 ×10³ /M/s.

As to `CC(C)(C)P(=O)(Oc1ccccc1)C(NC(=O)OCc1ccccc1)c1ccccc1` (stereo not drawn), the inhibition entry in experiment [4] was “inactive”.

On to `CCCP(=O)(Oc1ccccc1)C(NC(=O)OCc1ccccc1)c1ccccc1` (stereo not drawn), for which, in experiment [1], the affinity corresponds to a Ki of 14.5 µM. For the same compound, in experiment [2], the Kinact was 5.84 ×10⁻³ /s. Further, the inhibition result in experiment [4] is “Active”. In [3], the Ratio was determined as 404 M⁻¹ s⁻¹.

On to `CCCP(=O)(Oc1ccccc1)C(NC(=O)OCc1ccccc1)C(C)C` (stereo not drawn), for which the inhibition result in experiment [4] was “inactive”.

Turning to `CC(C)C(NC(=O)OCc1ccccc1)P(=O)(Oc1ccccc1)Oc1ccccc1` (stereo not drawn), the inhibition constant (Ki) in experiment [5] was 2.96 µM. For the same compound, the Kinact in [6] came out at 0.59 ×10⁻³ /s. In addition, the Ratio in [7] was 200 M⁻¹ s⁻¹. Moreover, the Ratio result in experiment [8] was “inactive”.

As for `CC(C)C(NC(=O)OCc1ccccc1)P(=O)(Oc1ccccc1)C(C)(C)C` (stereo not drawn), the inhibition result in [4] is “inactive”.

In experiment [1], `CC(C)CC(NC(=O)OCc1ccccc1)P(=O)(Oc1ccccc1)c1ccccc1` (stereo not drawn) came in with a Ki of 21.6 µM. In addition, the Kinact in experiment [2] was 21.1 ×10⁻³ /s. Moreover, the inhibition result in experiment [4] was “Active”. Besides, the Ratio in [3] worked out at 978 M⁻¹ s⁻¹.

In the case of `O=C(NC(Cc1ccccc1)P(=O)(Oc1ccccc1)c1ccccc1)OCc1ccccc1` (stereo not drawn), in experiment [1], the Ki is 1.4 µM. Also, the Kinact in experiment [2] came to 23 ×10⁻³ /s. The inhibition entry in [9] and in experiment [4] was “Active” each time. In addition, in [3], the Ratio was 16.4 ×10³ /M/s.

As for `CC(C)C(NC(=O)OCc1ccccc1)P(=O)(Oc1ccccc1)c1ccccc1` (stereo not drawn), the values for the Ki in experiment [5], in experiment [10] and in [1] were 51 µM, 132 µM and 7.42 µM, respectively. Besides, the inhibition result in experiment [11], in [4] and in experiment [12] was “Active” throughout.

As for `CCCP(=O)(Oc1ccccc1)C(CC(C)C)NC(=O)OCc1ccccc1` (stereo not drawn), the affinity in experiment [1] corresponds to a Ki of 13 µM. Moreover, the Kinact in experiment [2] turned out to be 2.44 ×10⁻³ /s. Also, in experiment [4], the inhibition result was “Active”. Moreover, the Ratio in experiment [3] was found to be 188 M⁻¹ s⁻¹.

`CC(C)CC(NC(=O)OCc1ccccc1)P(=O)(Oc1ccccc1)C(C)(C)C` (stereo not drawn): the inhibition result in [4] was “inactive”.

In experiment [1], `O=C(NC(c1ccccc1)P(=O)(Oc1ccccc1)c1ccccc1)OCc1ccccc1` (stereo not drawn) had a Ki of 0.46 µM. Further, in [2], the Kinact was 1.57 ×10⁻³ /s. The inhibition result in [4] is “Active”. Further, in [3], the Ratio was found to be 3.4 ×10³ /M/s.
